Data taken from ChEMBL document CHEMBL1128644, “(+/-)-(N-alkylamino)benzazepine analogs: novel dopamine D1 receptor antagonists” (J Med Chem, 1995).
pKi: −log10 of the molar value.

Experiments:
D(2) dopamine receptor = D(2) dopamine receptor (Rattus norvegicus, UniProt P61169); experiment: Binding affinity against Dopamine receptor D2 from rat striatal membranes, using [3H]sulpiride as radioligand.
Outline: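 Rat (male Sprague–Dawley, 200–250 g) caudate putamen membranes, freshly prepared in 50 mM Tris pH 7.4 and washed by centrifugation. Incubation with 3 nM [³H]sulpiride (final) for 30 min at 37 °C, in triplicate. Nonspecific binding defined with 10 μM sulpiride. Filtration, scintillation counting, Ki by LIGAND; at least three determinations.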

D(1A) dopamine receptor = D(1A) dopamine receptor (Rattus norvegicus, UniProt P18901)
Sequence of D(1A) dopamine receptor (P18901 whole entry): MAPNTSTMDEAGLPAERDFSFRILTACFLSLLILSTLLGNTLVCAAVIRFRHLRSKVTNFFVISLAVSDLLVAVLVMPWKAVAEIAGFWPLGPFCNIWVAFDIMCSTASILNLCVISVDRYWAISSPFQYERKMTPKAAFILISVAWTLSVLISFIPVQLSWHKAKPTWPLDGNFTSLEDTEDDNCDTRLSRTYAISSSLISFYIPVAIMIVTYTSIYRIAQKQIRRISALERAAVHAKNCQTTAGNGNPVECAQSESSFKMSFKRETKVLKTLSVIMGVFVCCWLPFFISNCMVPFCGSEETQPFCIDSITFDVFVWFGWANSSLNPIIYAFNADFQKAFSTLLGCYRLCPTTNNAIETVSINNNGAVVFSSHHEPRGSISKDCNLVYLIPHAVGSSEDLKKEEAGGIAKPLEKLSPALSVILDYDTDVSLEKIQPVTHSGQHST

Sequence of D(2) dopamine receptor (P61169 whole entry): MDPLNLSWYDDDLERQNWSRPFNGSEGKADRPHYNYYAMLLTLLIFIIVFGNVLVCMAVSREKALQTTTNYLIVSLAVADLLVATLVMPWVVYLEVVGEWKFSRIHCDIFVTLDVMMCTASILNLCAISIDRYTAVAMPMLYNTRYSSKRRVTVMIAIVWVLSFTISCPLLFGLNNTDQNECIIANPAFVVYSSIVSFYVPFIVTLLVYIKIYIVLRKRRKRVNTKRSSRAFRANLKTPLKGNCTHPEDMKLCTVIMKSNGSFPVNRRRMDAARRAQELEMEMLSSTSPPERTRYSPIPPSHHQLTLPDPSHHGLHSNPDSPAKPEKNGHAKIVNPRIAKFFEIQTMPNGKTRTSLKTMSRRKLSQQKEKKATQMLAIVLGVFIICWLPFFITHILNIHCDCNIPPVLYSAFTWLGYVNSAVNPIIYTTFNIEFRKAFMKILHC

| pKi (D(2) dopamine receptor) | pKi (D(1A) dopamine receptor) | SMILES |
| --- | --- | --- |
| 5.45 | 7.12 | CNCCCCCCN1CCc2cc(Cl)c(O)cc2C(c2ccccc2)C1 (centres undefined) |
| 5.38 | 6.09 | CN(C)CCCCN1CCc2cc(Cl)c(O)cc2C(c2ccccc2)C1 (centres undefined) |
| 5.63 | 6.20 | CCCCN1CCc2cc(Cl)c(O)cc2C(c2ccccc2)C1 (centres undefined) |
| 5.04 | < 5.00 | COc1cc2c(cc1Cl)CCN(CCCCN(C)C)CC2c1ccccc1 (centres undefined) |
| < 5.00 | < 5.00 | COc1cc2c(cc1OC)C(c1ccccc1)CN(CCCCN(C)C)CC2 (centres undefined) |
| 5.37 | 7.12 | NCCCCN1CCc2cc(Cl)c(O)cc2C(c2ccccc2)C1 (centres undefined) |
| < 5.00 | 5.83 | CN(C)CCCCN1CCc2cc(Br)c(O)cc2C(c2ccccc2)C1 (centres undefined) |
| 5.60 | < 5.00 | COc1cc2c(cc1Br)CCN(CCCCN(C)C)CC2c1ccccc1 (centres undefined) |
| < 5.00 | 5.32 | CN(C)CCCCN1CCc2cc(O)c(O)cc2C(c2ccccc2)C1 (centres undefined) |
| 5.69 | 6.26 | O=CNCCCCCCN1CCc2cc(Cl)c(O)cc2C(c2ccccc2)C1 (centres undefined) |
| 5.60 | 6.49 | NCCCCCCN1CCc2cc(Cl)c(O)cc2C(c2ccccc2)C1 (centres undefined) |
| 5.13 | 6.22 | NCCCC(=O)N1CCc2cc(Cl)c(O)cc2C(c2ccccc2)C1 (centres undefined) |
| < 5.00 | 6.97 | CNCCCCN1CCc2cc(Cl)c(O)cc2C(c2ccccc2)C1 (centres undefined) |

| SMILES | pKi (D(2) dopamine receptor) | pKi (D(1A) dopamine receptor) |
| --- | --- | --- |
| CN(C)CCCCCCN1CCc2cc(Cl)c(O)cc2C(c2ccccc2)C1 (centres undefined) | 5.46 | 7.31 |
| BC#N.CN(C)CCCCCCN1CCc2cc(Cl)c(O)cc2C(c2ccccc2)C1 (centres undefined) |  | 6.85 |
